Reference: ChEMBL document CHEMBL3616384, “Benzimidazole derivatives protect against cytokine-induced apoptosis in pancreatic β-Cells” (Bioorg Med Chem Lett, 2015)
Activity calls are given as the source filed them. The rule behind the calls is not given here.

Tests used:
[1] = (§1) Cytoprotective activity in rat INS-1E cells assessed as restoration of recombinant rat IL-1beta/recombinant mouse IFN-gamma and TNF-alpha-suppressed ATP level after 48 hrs by Cell Titer-Glo assay; assay type: functional, cell-based; conditions: for EC50: Rattus norvegicus, INS-1E, 48 h
In short: (§2)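 INS-1E rat insulinoma cells exposed 48 h to IL-1β 20 ng/mL, INF-γ 50 ng/mL and TNF-α 50 ng/mL, with or without increasing compound concentrations. Cellular ATP was measured as a viability surrogate and normalized to untreated controls.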

[2] = (§3) Cytoprotective activity in rat INS-1E cells assessed as suppression of recombinant rat IL-1beta/recombinant mouse IFN-gamma and TNF-alpha-induced caspase-3 expression after 48 hrs by Caspase-Glo 3/7 assay; assay type: functional, cell-based; conditions: for IC50: Rattus norvegicus, INS-1E, 48 h
In short: (§4)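 INS-1E cells were given the 48 h cytokine cocktail (IL-1β 20 ng/mL, INF-γ 50 ng/mL, TNF-α 50 ng/mL) with rising compound concentrations. Caspase-3 activity, as a direct apoptosis readout, was normalized to untreated controls. Mean ± SD of 12 independent wells.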

[3] = (§5) Cytoprotective activity in rat INS-1E cells assessed as suppression of recombinant rat IL-1beta/recombinant mouse IFN-gamma and TNF-alpha-induced nitrite production after 48 hrs by Griess assay; assay type: functional, cell-based; conditions: for IC50: Rattus norvegicus, INS-1E, 48 h
In short: (§6)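 Nitrite production was measured in INS-1E cells after 48 h with IL-1β 20 ng/mL, INF-γ 50 ng/mL and TNF-α 50 ng/mL plus increasing compound concentrations. Mean ± SD of 12 independent wells.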

[4] = (§7) Cytoprotective activity in rat INS-1E cells assessed as increase in recombinant rat IL-1beta/recombinant mouse IFN-gamma and TNF-alpha-suppressed glucose-stimulated insulin secretion preincubated for 48 hrs followed by KRBH buffer addition without glucose for 2 hrs and subsequently incubated with KRBH buffer in presence of glucose for 1 hr by ELISA; assay type: functional, cell-based; conditions: for EC50: Rattus norvegicus, INS-1E
In short: (§8)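 Cytokine-exposed INS-1E cells (48 h; IL-1β 20 ng/mL, INF-γ 50 ng/mL, TNF-α 50 ng/mL) were co-treated with a compound dose series, and glucose-stimulated insulin secretion was measured. EC50 and maximum activity were derived from the dose-response. Mean ± SD of 2 independent experiments.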

INS-1E [5] = test: as §1; assay type: functional, cell-based; in short: as §2
INS-1E [6] = test: Cytoprotective activity in rat INS-1E cells assessed as restoration of recombinant rat IL-1beta/recombinant mouse IFN-gamma and TNF-alpha-suppressed ATP level at 2 uM after 48 hrs by Cell Titer-Glo assay; assay type: functional, cell-based; in short: as §2
INS-1E [7] = test: as §3; assay type: functional, cell-based; in short: as §4
INS-1E [8] = test: as §5; assay type: functional, cell-based; in short: as §6
INS-1E [9] = test: as §7; assay type: functional, cell-based; in short: as §8
[10] = as §7, with “secretion at 5 uM” for “secretion”, “ELISA relative to control” for “ELISA”; assay type: functional
In short: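 After 48 h exposure to the cytokine cocktail (IL-1β 20 ng/mL, INF-γ 50 ng/mL, TNF-α 50 ng/mL) with 5 µM compound added, INS-1E insulin secretion was measured at low (2) and high (16) glucose. Results are compared with untreated and no-cytokine cells. Mean ± SD of 2 independent experiments.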

IC50 [2] [µM]	IC50 [3] [µM]	EC50 [4] [µM]	SMILES	%max [1] [%]	EC50 [1] [µM]	%max [2] [%]	%max [3] [%]	%max [4] [%]	Activity (INS-1E [5])	Activity (INS-1E [6])	Activity (INS-1E [7])	Activity (INS-1E [8])	Activity (INS-1E [9])	fold change (FC) [10]	%max (INS-1E [9])
16.4	17.5	–	Cc1cc2nc(-c3ccc(C(=O)N/N=C/c4ccc(O)cc4O)cc3)[nH]c2cc1C	86	7.28	75	72	64	–	–	–	–	–	–	–
9.48	11.4	8.32	Cc1cc2nc(-c3ccc(C(=O)N/N=C/c4cccc(O)c4O)cc3)[nH]c2cc1C	89	3.17	82	79	84	Dose-dependent effect	–	Dose-dependent effect	Dose-dependent effect	Dose-dependent effect	–	–
> 30	> 30	–	COc1ccc(/C=N/NC(=O)c2ccc(-c3nc4cc(C)c(C)cc4[nH]3)cc2)c(O)c1	54	29.3	15	18	–	–	–	–	–	–	–	inactive
8.81	17.3	13.3	Cc1cc2nc(-c3ccc(C(=O)N/N=C/c4cc(O)ccc4O)cc3)[nH]c2cc1C	93	2.57	84	71	71	Dose-dependent effect	–	Dose-dependent effect	Dose-dependent effect	Dose-dependent effect	–	–

Further lines, the compound ahead of its results:

SMILES	IC50 [2] [µM]	IC50 [3] [µM]	EC50 [4] [µM]	%max [1] [%]	EC50 [1] [µM]	%max [2] [%]	%max [3] [%]	%max [4] [%]	Activity (INS-1E [5])	Activity (INS-1E [6])	Activity (INS-1E [7])	Activity (INS-1E [8])	Activity (INS-1E [9])	fold change (FC) [10]	%max (INS-1E [9])
Cc1cc2nc(-c3ccc(C(=O)N/N=C/c4ccc(O)c(O)c4)cc3)[nH]c2cc1C	> 30	17.6	–	73	16.7	22	68	53	–	–	–	–	–	–	–
Cc1cc2nc(-c3ccc(C(=O)N/N=C/c4cc(O)c(O)c(O)c4)cc3)[nH]c2cc1C	18.5	9.47	5.41	98	0.968	68	85	91	Dose-dependent effect	Active	Dose-dependent effect	Dose-dependent effect	Dose-dependent effect	>3	–
COc1ccc(O)c(/C=N/NC(=O)c2ccc(-c3nc4cc(C)c(C)cc4[nH]3)cc2)c1	> 30	> 30	–	61	25.3	12	20	–	–	–	–	–	–	–	inactive
